Results on one molecule are retold here after ChEMBL document CHEMBL1155043, “Complexation of the anti-Trypanosoma cruzi drug benznidazole improves solubility and efficacy” (J Med Chem, 2008).

Converted amounts (≈) assume the structure as drawn. The source made the active and inactive calls. No cut-off for these calls is given here. Some results are limits rather than exact numbers.

Series [1] has as its system Trypanosoma cruzi. The experiment in a line: Antitrypanosomal activity against bloodstream trypomastigote of Trypanosoma cruzi Y assessed as number of motile forms after 1 hr by hemocytometer. The class given is functional, organism-based. The gist of the method: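 Bloodstream trypomastigotes (Y strain) taken from mice at peak parasitemia, resuspended to 1.0 × 10^6/mL. Triplicate wells with compound in PBS at 0.1, 0.25, 0.5 and 1.0 mM, 37 °C, 5% CO2, 1 h. Motile forms counted by hemocytometer; % trypanocidal activity = [1 - (LDt/LCt)] × 100 against untreated wells.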

The next series concerns V79. In words: Cytotoxicity against chinese hamster V79 cells. The class given is cell-based. To be noted: Cricetulus griseus.
In series [2] the test system is Trypanosoma cruzi. In words: Antiproliferative activity against Trypanosoma cruzi Y epimastigotes assessed as number of motile forms at 0.1 mM after 1 hr by hemocytometer. The class given is functional. To be noted: read-out: GI. The procedure, abridged:
(§1)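 Y strain epimastigotes grown in Schneider's medium with 20% fetal calf serum, taken in exponential phase, PBS-washed, resuspended to 2.0 × 10^6/mL. Plated in triplicate with compound diluted in PBS, incubated at 37 °C, 5% CO2. Motile forms counted by hemocytometer; % growth inhibition = {1 - [(LDt - LDt0)/(LCt - LCt0)]} × 100 against untreated wells.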

The subject of series [3] is Trypanosoma cruzi. The experiment in a line: Antiproliferative activity against Trypanosoma cruzi Y epimastigotes assessed as number of motile forms at 0.5 mM after 1 hr by hemocytometer. The class given is functional. The conditions noted are these: read-out: GI. The procedure, abridged:
as §1

Series [4] has as its system Trypanosoma cruzi. The experiment in a line: Antiproliferative activity against Trypanosoma cruzi Y epimastigotes assessed as number of motile forms at 1 mM after 1 hr by hemocytometer. The class given is functional. The conditions noted are these: read-out: GI. The gist of the method: as §1
Series [5] relates to Trypanosoma cruzi. The experiment in a line: Antiproliferative activity against Trypanosoma cruzi Y epimastigotes assessed as number of motile forms at 0.1 mM after 4 hrs by hemocytometer. The class given is functional. To be noted: read-out: GI. The gist of the method: as §1
Series [6] has as its system Trypanosoma cruzi. The experiment in a line: Antiproliferative activity against Trypanosoma cruzi Y epimastigotes assessed as number of motile forms at 0.5 mM after 4 hrs by hemocytometer. The conditions noted are these: read-out: GI. The class given is functional. The procedure, abridged: as §1
In series [7] the test system is Trypanosoma cruzi. In words: Antiproliferative activity against Trypanosoma cruzi Y epimastigotes assessed as number of motile forms at 1 mM after 4 hrs by hemocytometer. The class given is functional. The conditions noted are these: read-out: GI. The procedure, abridged: as §1
Series [8] has as its system Trypanosoma cruzi. In words: Antiproliferative activity against Trypanosoma cruzi Y epimastigotes assessed as number of motile forms at 0.1 mM after 24 hrs by hemocytometer. The class given is functional. To be noted: read-out: GI. The gist of the method:
as §1

Series [9] deals with Trypanosoma cruzi. The experiment in a line: Antiproliferative activity against Trypanosoma cruzi Y epimastigotes assessed as number of motile forms at 0.5 mM after 24 hrs by hemocytometer. To be noted: read-out: GI. The class given is functional. The procedure, abridged:
as §1

Series [10] deals with Trypanosoma cruzi. In words: Antiproliferative activity against Trypanosoma cruzi Y epimastigotes assessed as number of motile forms at 1 mM after 24 hrs by hemocytometer. The class given is functional. The conditions noted are these: read-out: GI. The gist of the method: as §1
Series [11] relates to Trypanosoma cruzi. In words: Antitrypanosomal activity against Trypanosoma cruzi Y epimastigotes assessed as number of motile forms after 24 hrs by hemocytometer. The class given is functional, organism-based. The gist of the method:
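Y strain epimastigotes in Schneider's medium with 20% FCS, exponential phase, PBS-washed, 2.0 × 10^6/mL. Triplicate wells with compound in PBS at 0.1, 0.25, 0.5 and 1.0 mM, 37 °C, 5% CO2, 24 h. Motile forms counted by hemocytometer; IC50 taken as 50% antiproliferative activity. Mean ± SEM, n = 3.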

Series [12] concerns Trypanosoma cruzi. In words: Antitrypanosomal activity against Trypanosoma cruzi Y infected in Swiss mouse assessed as survivality at 100 nmol/kg, ip after 15 consecutive days. The class given is functional, organism-based. The procedure, abridged:
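Female Swiss mice, 5-6 weeks old, groups of six, infected ip with 1.0 × 10^3 Y strain bloodstream trypomastigotes. Treated ip in 100 µL PBS daily for 15 consecutive days. Controls were untreated or PBS-only infected mice. Survival followed up to 120 days.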

For series [13], the system named is Trypanosoma cruzi. In words: Antitrypanosomal activity against Trypanosoma cruzi Y infected in Swiss mouse assessed as decrease in parasitemia at 385 umol/kg, po after 15 consecutive days. The class given is functional, organism-based.
Series [14] relates to Trypanosoma cruzi. In words: Antitrypanosomal activity against Trypanosoma cruzi Y infected in Swiss mouse assessed as survivality at 385 umol/kg, po for 1 day after 15 days. The class given is functional. The procedure, abridged:
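Female Swiss mice, 5-6 weeks old, infected intraperitoneally with 1.0 × 10^3 Y-strain bloodstream trypomastigotes. A single oral dose in PBS was given only on the first day after infection. Groups of six, with infected controls. Survival was followed, and parasitemia was counted as motile trypomastigotes in 5 µL tail blood.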

Series [15] can be described thus: Aqueous solubility at pH 6.5. The class given is physicochemical. The gist of the method:
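Solubility measured in a bio-relevant medium simulating fasted proximal small intestine: 3 mM sodium taurocholate, 0.75 mM lecithin, KH2PO4, KCl, pH 6.5, 37 °C. Excess compound stirred 24 h in 5 mL, filtered through 0.45 µm, diluted, and quantified by UV-vis at 323 nm (ε = 4.5 × 10^3 M-1 cm-1), in triplicate.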

For series [16], the system named is Trypanosoma cruzi. The experiment in a line: Antitrypanosomal activity against Trypanosoma cruzi Y infected in Swiss mouse assessed as survivality at 385 umol/kg, po after 15 consecutive days. The class given is functional. The gist of the method: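 Female Swiss mice, 5-6 weeks old, infected intraperitoneally with 1.0 × 10^3 Y-strain bloodstream trypomastigotes from an infected mouse. Oral dosing once daily in PBS for 15 consecutive days. Groups of six; untreated or PBS-only infected controls. Parasitemia counted as motile trypomastigotes in 5 µL tail blood, and survival of the treated animals recorded.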

As to `O=C(Cn1ccnc1[N+](=O)[O-])NCc1ccccc1` [BENZNIDAZOLE], the IC50 in the series with Trypanosoma cruzi [1] is greater than 1000 µM; in the series with V79, 2000 µM; in the series on Trypanosoma cruzi [11], greater than 1000 µM. Further, the inhibition of growth at 100 µM worked out at 0% in the series with Trypanosoma cruzi [2], 11% with Trypanosoma cruzi [5] and 15% in the series on Trypanosoma cruzi [8]. Also, the inhibition of growth at 500 µM in the series on Trypanosoma cruzi [3] stood at 0%; with Trypanosoma cruzi [6] it was 15%; in the series with Trypanosoma cruzi [9] it was 26%. Further, the values for the inhibition of growth at 1000 µM in the series with Trypanosoma cruzi [4], in the series with Trypanosoma cruzi [7] and in the series with Trypanosoma cruzi [10] were 7%, 24% and 31%, respectively. For the same molecule, the result in the series on Trypanosoma cruzi [12] was inactive. Besides, the result in the series on Trypanosoma cruzi [13] was Active. Moreover, the survival at 385 µmol/kg in the series on Trypanosoma cruzi [14] is 20%; in the series with Trypanosoma cruzi [16] it was 100%. The molecule also showed a solubility in [15] of 400 µg/mL (≈ 1540 µM).

The term IC50 denotes the concentration needed to halve the response being measured. A word on the solubility: it is the concentration that dissolves in the medium under given conditions.
